Data on 17 compounds can be found in ChEMBL document CHEMBL4052626, “Identification of thiazolo[5,4-d]pyrimidine derivatives as potent antiproliferative agents through the drug repurposing strategy” (Eur J Med Chem, 2017).

For assay [1], the system named is MGC-803. Nature of the assay: Antiproliferative activity against human MGC803 cells after 72 hrs by MTT assay. The class given is functional, cell-based. To be noted: MGC-803, 72 h. The procedure, abridged: (§1)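 Cells in exponential growth were plated at 3,000 per well and left 24 h. Medium was then replaced with fresh medium holding graded compound concentrations, and incubation ran 72 h. Viability was read by MTT at 570 nm.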

The test system of the next assay is NCI-H1650. Nature of the assay: Antiproliferative activity against human NCI-H1650 cells after 72 hrs by MTT assay. The class given is functional, cell-based. To be noted: NCI-H1650, 72 h. An outline of the steps: as §1
Background: Formazan colour is commonly taken as a measure of viable cells.

For another assay, the system named is HGC-27. Nature of the assay: Antiproliferative activity against human HGC27 cells after 72 hrs by MTT assay. To be noted: HGC-27, 72 h. Format: functional, cell-based. An outline of the steps: as §1
For the next assay, the system named is GES1. The assay is described as follows: Cytotoxicity against human GES-1 cells after 72 hrs by MTT assay. Format: cell-based. To be noted: GES1, 72 h. An outline of the steps:
as §1

The nature of assay [2]: Selectivity index, ratio of IC50 for human GES-1 cells to IC50 for human MGC803 cells. Format: functional. The procedure, abridged: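 SI equals IC50 in GES-1 divided by IC50 in MGC803. Both IC50s come from 72 h exposure in the MTT viability assay, with 3,000 cells/well plated 24 h before dosing. Each is the mean ± SD of three independent experiments.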
For assay [3], the system named is MGC-803. The assay is described as follows: Induction of apoptosis in human MGC803 cells at 1 uM after 24 hrs by annexin V-FITC/propidium iodide staining-based assay (reference value: 2.3%). The class given is functional.
The test system of assay [4] is MGC-803. The assay is described as follows: Antiproliferative activity against human MGC803 cells assessed as reduction in colony formation at 3 uM after 9 days by crystal violet staining-based clonogenic assay relative to control. Format: functional. As to conditions: MGC-803, 216 h. An outline of the steps:
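MGC803 were seeded at 1000 cells/well, allowed 24 h, then given fresh medium with graded compound concentrations for 9 days. Cells were PBS-washed, fixed in 4% paraformaldehyde and stained with 0.1% crystal violet. A colony was counted as >10 cells. Inhibition rate = (1 − treated count/control count) × 100%. Run in triplicate.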

The subject of assay [5] is MGC-803. Nature of the assay: Antimigratory activity against human MGC803 cells assessed as reduction in wound healing at 1 uM by inverted microscopic method. Format: functional, cell-based. To be noted: TDE = time-dependent effect. An outline of the steps: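 MGC803 in 24-well format were scratched with a 10 µL tip. Cells were then incubated with graded compound concentrations for the indicated times. Wound closure was photographed under an inverted microscope.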

For assay [6], the system named is MGC-803. Nature of the assay: Induction of apoptosis in human MGC803 cells assessed as cell rounding at 1 to 5 uM after 24 hrs by Hoechst 33258 staining-based fluorescence microscopic analysis. Format: functional. The procedure, abridged: (§2)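 MGC803 were seeded at 2×10^5/well and allowed to adhere overnight. They were exposed to graded concentrations for 24 h, then stained with Hoechst 33258 for 30 min in the dark. Nuclear morphology was examined by fluorescence microscopy.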

Assay [7] has as its system MGC-803. Nature of the assay: Induction of apoptosis in human MGC803 cells assessed as chromatin shrinkage at 1 to 5 uM after 24 hrs by Hoechst 33258 staining-based fluorescence microscopic analysis. Format: functional, cell-based. The procedure, abridged:
as §2

The test system of assay [8] is MGC-803. The assay is described as follows: Induction of apoptosis in human MGC803 cells assessed as formation of apoptotic bodies at 1 to 5 uM after 24 hrs by Hoechst 33258 staining-based fluorescence microscopic analysis. Format: functional, cell-based. The procedure, abridged: as §2
Assay [9] has as its system MGC-803. The assay is described as follows: Induction of apoptosis in human MGC803 cells assessed as increase in Bax protein levels after 24 by Western blot analysis. The class given is functional, cell-based. An outline of the steps:
(§3)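 After 24 h treatment at graded concentrations, MGC803 were lysed 30 min in RIPA buffer with protease inhibitors and spun at 12,000 rpm for 10 min at 4 °C. Protein was quantified by BCA, then run on SDS-PAGE and blotted to nitrocellulose. Membranes were blocked in 5% milk for 2 h, incubated with primary antibodies overnight at 4 °C, then secondary (1:5000) for 2 h. Detection was by ECL.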
(In general: In western blotting, separated proteins are transferred to a membrane and probed.)

In assay [10] the test system is MGC-803. The assay is described as follows: Induction of apoptosis in human MGC803 cells assessed as decrease in BCL-2 protein levels at 1 to 5 uM after 24 hrs by Western blot analysis. Format: functional, cell-based. The procedure, abridged: as §3
Assay [11] concerns MGC-803. Nature of the assay: Induction of apoptosis in human MGC803 cells assessed as increase in cleaved caspase-3 protein levels at 1 to 5 uM after 24 by Western blot analysis. The class given is functional, cell-based. An outline of the steps: as §3
The subject of assay [12] is MGC-803. The assay is described as follows: Induction of apoptosis in human MGC803 cells assessed as increase in cleaved caspase-9 protein levels at 1 to 5 uM after 24 by Western blot analysis. The class given is functional, cell-based. An outline of the steps:
as §3

For assay [13], the system named is MGC-803. Nature of the assay: Induction of apoptosis in human MGC803 cells at 2 uM after 24 hrs by annexin V-FITC/propidium iodide staining-based assay (reference value: 2.3%). Format: functional.
Assay [14] has as its system MGC-803. The assay is described as follows: Induction of apoptosis in human MGC803 cells at 5 uM after 24 hrs by annexin V-FITC/propidium iodide staining-based assay (reference value: 2.3%). The class given is functional.
Assay [15] deals with MGC-803. Nature of the assay: Induction of apoptosis in human MGC803 cells after 24 hrs by annexin V-FITC/propidium iodide staining-based assay. Format: functional, cell-based.

The structures appear in SMILES notation. Calls of active or inactive are those of the source. No cut-off for these calls is given here. A value given as a limit tells only on which side of the number the result lay.

Turning to `CCCSc1nc(NCCc2cc3ccccc3[nH]2)c2nc(Nc3ccccc3)sc2n1`, the IC50 in the assay on MGC-803 [1] turned out to be 6.99 µM; in the assay with NCI-H1650, 9.62 µM; in the assay with HGC-27 it was 16.2 µM.

As for `CCCSc1nc(Nc2ccc(OC)cc2)c2nc(Nc3ccccc3)sc2n1`, the values for the IC50 in the assay with MGC-803 [1], with NCI-H1650 and in the assay with HGC-27 were over 64 µM, 20.7 µM and 30.9 µM, respectively.

Consider `CCCSc1nc(NCc2ccc(O)cc2)c2nc(Nc3ccccc3)sc2n1`, for which the IC50 is 21.9 µM with MGC-803 [1], 9.23 µM in the assay with NCI-H1650 and 17.3 µM in the assay with HGC-27.

In the case of `CCCSc1nc(Nc2ccccc2)c2nc(Nc3ccccc3)sc2n1`, the half-maximal inhibitory concentration (IC50) in the assay with MGC-803 [1] is 24.4 µM; with NCI-H1650, 12.1 µM; in the assay on HGC-27 it was 35.3 µM.

With `CCCSc1nc(NCCc2cccs2)c2nc(Nc3ccccc3)sc2n1`, the IC50 in the assay with MGC-803 [1] came out at 11.3 µM; in the assay on NCI-H1650, 10 µM; in the assay with HGC-27 it was 17.7 µM.

Turning to `CCCSc1nc(N2CCOCC2)c2nc(Nc3ccccc3Cl)sc2n1`, the results for the IC50 with MGC-803 [1], with NCI-H1650 and in the assay on HGC-27 were 3.4 µM, 21.7 µM and 11.3 µM, respectively.

Turning to `O=c1[nH]cc(F)c(=O)[nH]1` [FLUOROURACIL], the IC50 in the assay on NCI-H1650 was found to be 12.5 µM; in the assay with HGC-27, 8.22 µM.

For the compound `CCCSc1nc(N2CCSCC2)c2nc(Nc3ccccc3)sc2n1`, the IC50 in the assay with MGC-803 [1] is 12.3 µM; with NCI-H1650 it was 12.9 µM; with HGC-27, 28.5 µM.

For the compound `CCCSc1nc(N2CCN(Cc3ccccc3)CC2)c2nc(Nc3ccccc3)sc2n1`, the IC50 in the assay with MGC-803 [1] was 18.8 µM; in the assay on NCI-H1650 it was 27 µM; in the assay with HGC-27, over 64 µM.

`c1ccc(CSc2nc(N3CCOCC3)c3nc(Nc4ccccc4)sc3n2)cc1`: the IC50 was found to be 1.03 µM in the assay with MGC-803 [1], 2.1 µM with NCI-H1650, 1.23 µM with HGC-27 and 39 µM in the assay with GES1. For the same compound, the “Ratio IC50” value in assay [2] turned out to be 37.8. Also, the Activity was 11.5% with MGC-803 [3]; “Tde” with MGC-803 [5]; “Dose-dependent effect” in the assay on MGC-803 [9]; 43.8% with MGC-803 [13]; 73.9% in the assay on MGC-803 [14]; “Dose-dependent effect” in the assay on MGC-803 [15]. For the same compound, the inhibition at 3 µM in the assay with MGC-803 [4] came out at 86%. The result in the assay on MGC-803 [6], in the assay with MGC-803 [7], in the assay on MGC-803 [8], with MGC-803 [10], in the assay on MGC-803 [11] and with MGC-803 [12] was Active.

In the case of `CCCSc1nc(N2CCOCC2)c2nc(Nc3ccccc3)sc2n1`, the IC50 with MGC-803 [1] stood at 5.81 µM; in the assay on NCI-H1650, 4.18 µM; with HGC-27, 9.51 µM.

For `CCCSc1nc(NCc2ccco2)c2nc(Nc3ccccc3)sc2n1`, the IC50 in the assay on MGC-803 [1] was over 64 µM; with NCI-H1650, 26.1 µM; in the assay with HGC-27, 28 µM.

Take `CCCSc1nc(NC2CC2)c2nc(Nc3ccccc3)sc2n1`: the IC50 in the assay with MGC-803 [1] was over 64 µM; in the assay with NCI-H1650, 41.7 µM; in the assay on HGC-27, 32.4 µM.

Regarding `CCCSc1nc(N2CCOCC2)c2nc(Nc3ccccn3)sc2n1`, the figures for the IC50 in the assay on MGC-803 [1], with NCI-H1650 and in the assay with HGC-27 were 9.35 µM, 7.73 µM and 8.84 µM, respectively.

In the case of `CCCSc1nc(N2CCOCC2)c2nc(Nc3cccc4ccccc34)sc2n1`, the IC50 was found to be 17.7 µM in the assay on MGC-803 [1], 9.73 µM in the assay with NCI-H1650 and 21.8 µM in the assay on HGC-27.

Regarding `CCCSc1nc(Nc2ccc(Cl)cc2)c2nc(Nc3ccccc3)sc2n1`, the results for the IC50 with MGC-803 [1], with NCI-H1650 and in the assay with HGC-27 were 12.5 µM, 12 µM and 20.3 µM, respectively.

Consider `CCCCc1ccc(Nc2nc(SCCC)nc3sc(Nc4ccccc4)nc23)cc1`, for which the IC50 was 17.4 µM with MGC-803 [1], 14.8 µM in the assay on NCI-H1650 and 13.1 µM with HGC-27.

A word on the IC50: it is the concentration that inhibits the measured activity by half. Lower therefore signals greater potency in that assay. Broadly, the inhibition is the relative decrease from the control value, in per cent.
